Published values from different studies.
Protocols differ between the studies behind these lines.
Target: Serine/threonine-protein kinase Nek11 (NEK11, Homo sapiens, UniProt Q8NG66)
One construct used (Q8NG66 1-645): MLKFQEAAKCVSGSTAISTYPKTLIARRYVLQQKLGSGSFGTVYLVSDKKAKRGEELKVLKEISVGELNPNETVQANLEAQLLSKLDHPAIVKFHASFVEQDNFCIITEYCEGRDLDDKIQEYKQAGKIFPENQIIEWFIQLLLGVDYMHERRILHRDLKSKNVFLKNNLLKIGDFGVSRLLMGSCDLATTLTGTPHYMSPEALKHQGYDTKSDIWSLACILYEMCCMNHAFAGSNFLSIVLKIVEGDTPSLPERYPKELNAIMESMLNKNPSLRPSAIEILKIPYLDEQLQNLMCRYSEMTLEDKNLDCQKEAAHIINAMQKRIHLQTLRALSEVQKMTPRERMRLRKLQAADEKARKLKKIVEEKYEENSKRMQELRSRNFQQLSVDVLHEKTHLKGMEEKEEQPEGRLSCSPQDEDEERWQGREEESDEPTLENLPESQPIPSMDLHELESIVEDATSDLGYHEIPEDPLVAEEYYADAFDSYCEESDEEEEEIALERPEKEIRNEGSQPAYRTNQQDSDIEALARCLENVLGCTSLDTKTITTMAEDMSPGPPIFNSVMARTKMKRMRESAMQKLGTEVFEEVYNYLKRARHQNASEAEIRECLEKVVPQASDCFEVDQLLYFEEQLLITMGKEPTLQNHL

With `Cc1ccc(NC(=O)c2ccc(C)c(C(F)(F)F)c2)cc1C#Cc1nn(C2CCC(O)CC2)c2ncnc(N)c12` (centres unmarked) the remaining signal was 50% (cell-free assay; 10 µM).
`Clc1ccc(Nc2nnc(Cc3ccncc3)c3ccccc23)cc1` has a remaining signal of 87% (cell-free assay; 0.5 µM).
With `CCN(CC)c1ccc(C2=NNC(=O)CC2C)cc1[N+](=O)[O-]` (centres unmarked) the remaining activity was 114% (enzyme activity; inhibitor; 10 µM).
With `COc1cc(-c2cn(C3CCc4c(F)cccc4N(CC(F)(F)F)C3=O)nn2)ccc1-n1cnc(C)c1` (centres unmarked) the remaining binding was 100% (cell-free assay; competition with immobilised ligand; 1 µM).
`N#CCCc1ccc2c(c1)-c1[nH]c3ccc([N+](=O)[O-])cc3c1CC(=O)N2` has a remaining signal of 101% (cell-free assay; 0.5 µM).
For `Cc1ccc(C(=O)Nc2ccc(CN3CCN(C)CC3)c(C(F)(F)F)c2)cc1C#Cc1cnc2cccnn12`, the remaining activity was 83% (enzyme activity; inhibitor; 23.5 nM).
`CCC(=O)N[C@H]1CC[C@@H](C(=O)N(C)c2ccc(-c3nc4ccccc4o3)cc2)C1` has a remaining binding of 86% (cell-free assay; competition with immobilised ligand; 1 µM).
`CC(C)(C)c1nc(-c2cccc(NS(=O)(=O)c3c(F)cccc3F)c2F)c(-c2ccnc(N)n2)s1` gave a remaining activity of 1% (enzyme activity; inhibitor; radiometric; 1 µM).
`Cc1ccc(Nc2nccc(N(C)c3ccc4c(C)n(C)nc4c3)n2)cc1S(N)(=O)=O` has an inhibition of 23% (enzyme activity; inhibitor; 10 µM).
The remaining binding of `CC(=O)N1CCC(c2ccc(C(=O)NC(=N)N)cc2C(F)(F)F)CC1` is reported as 100% (cell-free assay; competition with immobilised ligand; 1 µM).
With `C[C@@H]1CCN(C(=O)CC#N)C[C@@H]1N(C)c1ncnc2[nH]ccc12` the remaining signal was 91.7% (cell-free assay; inhibitor; 0.5 µM).
`CNC(=O)c1cc(Oc2ccc(NC(=O)Nc3ccc(Cl)c(C(F)(F)F)c3)cc2)ccn1` gave an inhibition of 5% (enzyme activity; inhibitor; 0.3 µM).
`O=C(Nc1cnn(-c2csc(C(=O)NC3COC3)c2)c1)Nc1c(F)cccc1Cl` has a remaining activity of 89.5% (enzyme activity; inhibitor; 5 µM).
The inhibition of `CN1CC(Oc2cnc(C#N)cc2-c2ccn3nc(NC(=O)C4CC4)cc3c2)C1` is reported as 11% (enzyme activity; inhibitor; 1 µM).
The remaining binding of `O=C(O)[C@H]1[C@H](Cn2nnc3ccccc3c2=O)CC[C@@H]1C(=O)c1ccc(OCCC2CCOCC2)cc1` is reported as 100% (cell-free assay; competition with immobilised ligand; 1 µM).
For `Oc1cccc(-c2nc(N3CCOCC3)c3oc4ncccc4c3n2)c1`, the remaining signal was 109% (cell-free assay; 0.5 µM).
For `CN1CCN(c2cnc3c(C4CCN(C(=O)c5ccc(OC(F)(F)F)cc5N)CC4)ncnc3c2)CC1`, the remaining binding was 100% (cell-free assay; competition with immobilised ligand; 1 µM).
`CCN(CC)CCNC(=O)c1c(C)[nH]c(/C=C2\C(=O)Nc3ccc(F)cc32)c1C` gave an inhibition of 16% (enzyme activity; inhibitor; 0.3 µM).
`CC1=C(C#N)C(c2ccc3c(c2)c(NC(=O)c2ccccc2C)nn3C)C(C#N)=C(C)N1` has a remaining binding of 96% (cell-free assay; competition with immobilised ligand; 1 µM).
For `O=C(Nc1cnn(-c2csc(C(=O)NC3COC3)c2)c1)Nc1ccccc1Cl`, the remaining activity was 145% (enzyme activity; inhibitor; 5 µM).
